Assay results reported in ChEMBL document CHEMBL1138802, “New water-soluble sulfonylphosphoramidic acid derivatives of the COX-2 selective inhibitor cimicoxib. A novel approach to sulfonamide prodrugs” (J Med Chem, 2004).

Columns and labels:
[1] = target: T1, Prostaglandin G/H synthase 2 (Rattus norvegicus) (UniProt P35355); experiment: Percentage inhibition of rat carrageenan-induced paw edema after iv administration at 3 mg/kg; type: functional, organism-based; set-up: dose 3 mg/kg
T1 sequence (whole entry): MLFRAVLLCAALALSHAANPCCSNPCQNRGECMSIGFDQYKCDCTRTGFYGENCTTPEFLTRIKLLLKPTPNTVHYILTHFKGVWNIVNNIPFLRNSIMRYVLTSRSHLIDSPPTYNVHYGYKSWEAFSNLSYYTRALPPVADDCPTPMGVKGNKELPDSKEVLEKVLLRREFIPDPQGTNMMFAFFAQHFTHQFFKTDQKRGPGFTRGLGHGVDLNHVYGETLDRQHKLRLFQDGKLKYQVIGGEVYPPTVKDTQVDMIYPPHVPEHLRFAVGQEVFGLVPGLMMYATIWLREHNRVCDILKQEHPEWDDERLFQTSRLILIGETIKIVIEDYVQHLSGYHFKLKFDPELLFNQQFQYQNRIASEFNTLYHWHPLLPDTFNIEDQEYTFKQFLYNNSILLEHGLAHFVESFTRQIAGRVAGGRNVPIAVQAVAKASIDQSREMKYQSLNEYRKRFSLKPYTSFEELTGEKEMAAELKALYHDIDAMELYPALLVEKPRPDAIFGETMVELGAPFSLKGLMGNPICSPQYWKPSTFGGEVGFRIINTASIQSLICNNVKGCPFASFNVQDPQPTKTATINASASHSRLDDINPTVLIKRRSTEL
Summary of the method: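 Male Sprague–Dawley rats (150–175 g) were dosed iv at 3 mg/kg in PBS (1 mL/kg) 10 min before intraplantar injection of 0.1 mL 1% λ-carrageenan into the hindpaw. Paw volume was measured by water-displacement plethysmometry before and 1, 2, 3 and 4 h after treatment. % inhibition was calculated from the AUC of treated versus control animals.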

[2] = Half life after i.v. administration of 2 mg/kg to Dogs; type: ADME, organism-based, Canis lupus familiaris; set-up: dose 2 mg/kg, route intravenous; conditions: dog, in vivo, iv
Summary of the method: (§1)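 Dogs received the parent sulfonamide iv at 2 mg/kg as a suspension. Parameters (t1/2, AUC/dose in ng h/mL, Cl in mL/h/kg, Vd in mL/kg) were derived from its plasma levels and reported as mean ± deviation.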

[3] = Area under curve after i.v. administration of 1 mg/kg to Dogs; type: ADME, organism-based, Canis lupus familiaris; set-up: dose 1 mg/kg, route intravenous; conditions: dog, in vivo, iv
Summary of the method: (§2)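 Dogs received the water-soluble phosphoramidic acid prodrug iv at 1 mg/kg as a solution. Parameters (t1/2, AUC/dose in ng h/mL, Cl in mL/h/kg, Vd in mL/kg) were derived from plasma levels of the released parent sulfonamide and reported as mean ± deviation.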

[4] = Volume of distribution after i.v. administration of 1 mg/kg to Dogs; type: ADME, organism-based, Canis lupus familiaris; set-up: dose 1 mg/kg, route intravenous; conditions: dog, in vivo, iv; summary of the method: as §2
[5] = Clearance after i.v. administration of 1 mg/kg to Dogs; type: ADME, organism-based, Canis lupus familiaris; set-up: dose 1 mg/kg, route intravenous; conditions: dog, in vivo, iv; summary of the method: as §2
[6] = Area under curve after i.v. administration of 2 mg/kg to Dogs; type: ADME, organism-based, Canis lupus familiaris; set-up: dose 2 mg/kg, route intravenous; conditions: dog, in vivo, iv; summary of the method: as §1
[7] = Volume of distribution after i.v. administration of 2 mg/kg to Dogs; type: ADME, organism-based, Canis lupus familiaris; set-up: dose 2 mg/kg, route intravenous; conditions: dog, in vivo, iv; summary of the method: as §1
[8] = Clearance after i.v. administration of 2 mg/kg to Dogs; type: ADME, organism-based, Canis lupus familiaris; set-up: dose 2 mg/kg, route intravenous; conditions: dog, in vivo, iv; summary of the method: as §1

inhibition [1] [%]	half-life [2] [h]	AUC/dose [3] [ng·h/mL]	Vd [4] [L/kg]	clearance [5] [mL/min/kg]	AUC/dose [6] [ng·h/mL]	Vd [7] [L/kg]	clearance [8] [mL/min/kg]	Compound
32.6	–	–	–	–	–	–	–	CCC(=O)NS(=O)(=O)c1ccc(-c2c(-c3ccccc3)noc2C)cc1
34.8	4.9	3641.1	1.86	4.55	–	–	–	COc1ccc(-c2c(Cl)ncn2-c2ccc(S(=O)(=O)NP(=O)(O)O)cc2)cc1F
34.8	5	–	–	–	3253.4	2.12	4.87	COc1ccc(-c2c(Cl)ncn2-c2ccc(S(N)(=O)=O)cc2)cc1F [CIMICOXIB]
